Source: ChEMBL document CHEMBL2321753, “Synthesis and biological evaluation of radioiodinated quinacrine-based derivatives for SPECT imaging of Aβ plaques” (Eur J Med Chem, 2013)
pKi: −log10 of the molar value.

Key:
Spleen [1] = assay: Biodistribution in ddY mouse spleen at 0.1 to 0.4 uCi, iv after 10 mins by gamma counting; type: ADME, organism-based; settings: in vivo
How it was run: (§1)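 [125I]ligand (0.1–0.4 µCi) in 100 µL PBS (pH 7.4) containing 30 µL DMSO, injected into the tail vein of ddY mice (5 weeks, 22–25 g). Mice sacrificed at 2, 10, 30 and 60 min. Organs removed, weighed and gamma-counted. Values are % injected dose per gram, except stomach as % dose per organ. Mean (SD) of 3–6 mice per time point.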

Blood [2] = assay: Biodistribution in ddY mouse blood at 0.1 to 0.4 uCi, iv after 10 mins by gamma counting; type: ADME, organism-based; settings: in vivo; how it was run: as §1
Heart [3] = assay: Biodistribution in ddY mouse heart at 0.1 to 0.4 uCi, iv after 2 mins by gamma counting; type: ADME, organism-based; settings: in vivo; how it was run: as §1
Intestine [4] = assay: Biodistribution in ddY mouse intestine at 0.1 to 0.4 uCi, iv after 2 mins by gamma counting; type: ADME, organism-based; settings: in vivo; how it was run: as §1
Intestine [5] = assay: Biodistribution in ddY mouse intestine at 0.1 to 0.4 uCi, iv after 10 mins by gamma counting; type: ADME, organism-based; settings: in vivo; how it was run: as §1
Stomach [6] = assay: Biodistribution in ddY mouse stomach assessed per organ at 0.1 to 0.4 uCi, iv after 60 mins by gamma counting; type: ADME, organism-based; settings: in vivo, 1 h; how it was run: as §1
Spleen [7] = assay: Biodistribution in ddY mouse spleen at 0.1 to 0.4 uCi, iv after 2 mins by gamma counting; type: ADME, organism-based; settings: in vivo; how it was run: as §1
Heart [8] = assay: Biodistribution in ddY mouse heart at 0.1 to 0.4 uCi, iv after 30 mins by gamma counting; type: ADME, organism-based; settings: in vivo, 0.5 h; how it was run: as §1
Heart [9] = assay: Biodistribution in ddY mouse heart at 0.1 to 0.4 uCi, iv after 60 mins by gamma counting; type: ADME, organism-based; settings: in vivo, 1 h; how it was run: as §1
Kidney [10] = assay: Biodistribution in ddY mouse kidney at 0.1 to 0.4 uCi, iv after 10 mins by gamma counting; type: ADME, organism-based; settings: in vivo; how it was run: as §1
Pancreas [11] = assay: Biodistribution in ddY mouse pancreas at 0.1 to 0.4 uCi, iv after 10 mins by gamma counting; type: ADME, organism-based; settings: in vivo; how it was run: as §1
Liver [12] = assay: Biodistribution in ddY mouse liver at 0.1 to 0.4 uCi, iv after 2 mins by gamma counting; type: ADME, organism-based; settings: in vivo; how it was run: as §1
Brain [13] = assay: Biodistribution in ddY mouse brain at 0.1 to 0.4 uCi, iv after 60 mins by gamma counting; type: ADME, organism-based; settings: in vivo, 1 h; how it was run: as §1
Stomach [14] = assay: Biodistribution in ddY mouse stomach assessed per organ at 0.1 to 0.4 uCi, iv after 30 mins by gamma counting; type: ADME, organism-based; settings: in vivo, 0.5 h; how it was run: as §1
Liver [15] = assay: Biodistribution in ddY mouse liver at 0.1 to 0.4 uCi, iv after 10 mins by gamma counting; type: ADME, organism-based; settings: in vivo; how it was run: as §1
Pancreas [16] = assay: Biodistribution in ddY mouse pancreas at 0.1 to 0.4 uCi, iv after 60 mins by gamma counting; type: ADME, organism-based; settings: in vivo, 1 h; how it was run: as §1
[17] = n-octanol-sodium phosphate buffer partition co-efficient, log D of the compound at pH 7.4 by shake flask method; type: physicochemical
How it was run: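 Shake-flask partition between n-octanol and sodium phosphate buffer, pH 7.4, shaken 10 min at room temperature, then centrifuged. Weighed 0.5 mL samples of each layer counted. log D from the ratio of cpm per gram of octanol to cpm per gram of buffer; n = 3.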

Liver [18] = assay: Biodistribution in ddY mouse liver at 0.1 to 0.4 uCi, iv after 30 mins by gamma counting; type: ADME, organism-based; settings: in vivo, 0.5 h; how it was run: as §1
Heart [19] = assay: Biodistribution in ddY mouse heart at 0.1 to 0.4 uCi, iv after 10 mins by gamma counting; type: ADME, organism-based; settings: in vivo; how it was run: as §1
Kidney [20] = assay: Biodistribution in ddY mouse kidney at 0.1 to 0.4 uCi, iv after 2 mins by gamma counting; type: ADME, organism-based; settings: in vivo; how it was run: as §1
Kidney [21] = assay: Biodistribution in ddY mouse kidney at 0.1 to 0.4 uCi, iv after 60 mins by gamma counting; type: ADME, organism-based; settings: in vivo, 1 h; how it was run: as §1
Lung [22] = assay: Biodistribution in ddY mouse lung at 0.1 to 0.4 uCi, iv after 10 mins by gamma counting; type: ADME, organism-based; settings: in vivo; how it was run: as §1
Blood [23] = assay: Biodistribution in ddY mouse blood at 0.1 to 0.4 uCi, iv after 2 mins by gamma counting; type: ADME, organism-based; settings: in vivo; how it was run: as §1
Brain [24] = assay: Biodistribution in ddY mouse brain at 0.1 to 0.4 uCi, iv after 30 mins by gamma counting; type: ADME, organism-based; settings: in vivo, 0.5 h; how it was run: as §1
Liver [25] = assay: Biodistribution in ddY mouse liver at 0.1 to 0.4 uCi, iv after 60 mins by gamma counting; type: ADME, organism-based; settings: in vivo, 1 h; how it was run: as §1
Kidney [26] = assay: Biodistribution in ddY mouse kidney at 0.1 to 0.4 uCi, iv after 30 mins by gamma counting; type: ADME, organism-based; settings: in vivo, 0.5 h; how it was run: as §1
Lung [27] = assay: Biodistribution in ddY mouse lung at 0.1 to 0.4 uCi, iv after 30 mins by gamma counting; type: ADME, organism-based; settings: in vivo, 0.5 h; how it was run: as §1
Lung [28] = assay: Biodistribution in ddY mouse lung at 0.1 to 0.4 uCi, iv after 60 mins by gamma counting; type: ADME, organism-based; settings: in vivo, 1 h; how it was run: as §1
Stomach [29] = assay: Biodistribution in ddY mouse stomach assessed per organ at 0.1 to 0.4 uCi, iv after 10 mins by gamma counting; type: ADME, organism-based; settings: in vivo; how it was run: as §1
Intestine [30] = assay: Biodistribution in ddY mouse intestine at 0.1 to 0.4 uCi, iv after 60 mins by gamma counting; type: ADME, organism-based; settings: in vivo, 1 h; how it was run: as §1
Pancreas [31] = assay: Biodistribution in ddY mouse pancreas at 0.1 to 0.4 uCi, iv after 2 mins by gamma counting; type: ADME, organism-based; settings: in vivo; how it was run: as §1
Blood [32] = assay: Biodistribution in ddY mouse blood at 0.1 to 0.4 uCi, iv after 30 mins by gamma counting; type: ADME, organism-based; settings: in vivo, 0.5 h; how it was run: as §1
Stomach [33] = assay: Biodistribution in ddY mouse stomach assessed per organ at 0.1 to 0.4 uCi, iv after 2 mins by gamma counting; type: ADME, organism-based; settings: in vivo; how it was run: as §1
Brain [34] = assay: Biodistribution in ddY mouse brain at 0.1 to 0.4 uCi, iv after 2 mins by gamma counting; type: ADME, organism-based; settings: in vivo; how it was run: as §1
Spleen [35] = assay: Biodistribution in ddY mouse spleen at 0.1 to 0.4 uCi, iv after 60 mins by gamma counting; type: ADME, organism-based; settings: in vivo, 1 h; how it was run: as §1
Pancreas [36] = assay: Biodistribution in ddY mouse pancreas at 0.1 to 0.4 uCi, iv after 30 mins by gamma counting; type: ADME, organism-based; settings: in vivo, 0.5 h; how it was run: as §1
Blood [37] = assay: Biodistribution in ddY mouse blood at 0.1 to 0.4 uCi, iv after 60 mins by gamma counting; type: ADME, organism-based; settings: in vivo, 1 h; how it was run: as §1
Lung [38] = assay: Biodistribution in ddY mouse lung at 0.1 to 0.4 uCi, iv after 2 mins by gamma counting; type: ADME, organism-based; settings: in vivo; how it was run: as §1
Intestine [39] = assay: Biodistribution in ddY mouse intestine at 0.1 to 0.4 uCi, iv after 30 mins by gamma counting; type: ADME, organism-based; settings: in vivo, 0.5 h; how it was run: as §1
Spleen [40] = assay: Biodistribution in ddY mouse spleen at 0.1 to 0.4 uCi, iv after 30 mins by gamma counting; type: ADME, organism-based; settings: in vivo, 0.5 h; how it was run: as §1
Brain [41] = assay: Biodistribution in ddY mouse brain at 0.1 to 0.4 uCi, iv after 10 mins by gamma counting; type: ADME, organism-based; settings: in vivo; how it was run: as §1
[42] = molecular target: Amyloid-beta precursor protein (Homo sapiens, UniProt P05067); assay: Displacement of [125I]IMPY from amyloid beta (1 to 42) (unknown origin) after 3 hrs by gamma counting
How it was run: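 Filtered through GF/B filters and bound radioactivity gamma-counted. IC50 from displacement curves of three independent experiments; Ki calculated with the Cheng–Prusoff equation.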

Sequence of Amyloid-beta precursor protein (P05067 whole entry): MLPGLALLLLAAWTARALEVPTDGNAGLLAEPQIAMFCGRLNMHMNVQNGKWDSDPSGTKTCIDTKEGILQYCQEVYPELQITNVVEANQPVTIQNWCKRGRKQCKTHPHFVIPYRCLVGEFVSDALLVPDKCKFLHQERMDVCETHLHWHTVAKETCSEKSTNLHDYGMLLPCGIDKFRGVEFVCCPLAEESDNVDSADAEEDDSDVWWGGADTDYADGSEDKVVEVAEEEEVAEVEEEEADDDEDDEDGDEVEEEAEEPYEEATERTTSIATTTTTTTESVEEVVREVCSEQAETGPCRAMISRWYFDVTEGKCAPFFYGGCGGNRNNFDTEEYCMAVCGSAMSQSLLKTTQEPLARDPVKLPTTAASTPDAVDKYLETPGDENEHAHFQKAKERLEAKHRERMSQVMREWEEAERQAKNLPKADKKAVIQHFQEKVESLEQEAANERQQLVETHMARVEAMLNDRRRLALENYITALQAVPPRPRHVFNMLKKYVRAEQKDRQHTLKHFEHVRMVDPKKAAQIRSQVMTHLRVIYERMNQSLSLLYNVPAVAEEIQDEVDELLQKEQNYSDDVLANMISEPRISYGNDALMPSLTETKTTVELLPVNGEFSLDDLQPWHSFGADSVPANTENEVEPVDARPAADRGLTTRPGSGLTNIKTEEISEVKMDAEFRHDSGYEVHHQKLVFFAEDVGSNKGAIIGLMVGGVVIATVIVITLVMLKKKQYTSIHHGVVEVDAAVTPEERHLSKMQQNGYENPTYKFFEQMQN

## COc1ccc2nc3cc([125I])ccc3c(N)c2c1
Spleen [1]
  Drug uptake: 14.65 % ID/g
Blood [2]
  Drug uptake: 2.09 % ID/g
Heart [3]
  Drug uptake: 4.46 % ID/g
Intestine [4]
  Drug uptake: 1.86 % ID/g
Intestine [5]
  Drug uptake: 14.19 % ID/g
Stomach [6]
  Drug uptake: 1.74 %ID
Spleen [7]
  Drug uptake: 4.7 % ID/g
Heart [8]
  Drug uptake: 2.26 % ID/g
Heart [9]
  Drug uptake: 0.49 % ID/g
Kidney [10]
  Drug uptake: 22.51 % ID/g
Pancreas [11]
  Drug uptake: 11.52 % ID/g
Liver [12]
  Drug uptake: 6.24 % ID/g
Brain [13]
  Drug uptake: 0.19 % ID/g
Stomach [14]
  Drug uptake: 6.66 %ID
Liver [15]
  Drug uptake: 14.79 % ID/g
Pancreas [16]
  Drug uptake: 0.76 % ID/g
[17]
  logD: 2.13
Liver [18]
  Drug uptake: 8.4 % ID/g
Heart [19]
  Drug uptake: 4.57 % ID/g
Kidney [20]
  Drug uptake: 9.81 % ID/g
Kidney [21]
  Drug uptake: 3.58 % ID/g
Lung [22]
  Drug uptake: 14.29 % ID/g
Blood [23]
  Drug uptake: 1.15 % ID/g
Brain [24]
  Drug uptake: 1.27 % ID/g
Liver [25]
  Drug uptake: 2.84 % ID/g
Kidney [26]
  Drug uptake: 12.64 % ID/g
Lung [27]
  Drug uptake: 5.04 % ID/g
Lung [28]
  Drug uptake: 1.4 % ID/g
Stomach [29]
  Drug uptake: 6.58 %ID
Intestine [30]
  Drug uptake: 11.2 % ID/g
Pancreas [31]
  Drug uptake: 4.34 % ID/g
Blood [32]
  Drug uptake: 1.46 % ID/g
Stomach [33]
  Drug uptake: 0.99 %ID
Brain [34]
  Drug uptake: 1.35 % ID/g
Spleen [35]
  Drug uptake: 3.28 % ID/g
Pancreas [36]
  Drug uptake: 4.98 % ID/g
Blood [37]
  Drug uptake: 0.49 % ID/g
Lung [38]
  Drug uptake: 9.91 % ID/g
Intestine [39]
  Drug uptake: 17.49 % ID/g
Spleen [40]
  Drug uptake: 10.6 % ID/g
Brain [41]
  Drug uptake: 3.16 % ID/g

## COc1c2ccc(I)cc2nc2ccc(N(C)C)cc12
[42]
  pKi: 7.52

## COc1c2ccccc2nc2cc(I)ccc12
[42]
  pKi: < 5.00

## CNc1c2ccc(I)cc2nc2ccc(OC)cc12
[42]
  pKi: 7.86
